Assay outcomes from PubChem.
This is one part of a sample in which hits are shown more often than they occur.
UPR CHOP act = activators of apoptotic CHOP UPR arm, primary screen, cell-based, CHO-CHOP luciferase reporter, luminescence, uHTS | UPR activation; percent of tunicamycin response over DMSO baseline | activation, % at 10 µM | 330,000 compounds, 0.34% hits;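 active = at 10 µM dose, activation of 40% or more, normalized to positive control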
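Assay system: CHO cells with stable CHOP pathway luciferase reporter; Buffer or medium: F12 plus 10% serum; Times: 16-18 h cell attachment, then 6 h compound exposure, 37 °C; Signal: luciferase luminescence; Read-out basis: percent activation relative to tunicamycin control; Control set: tunicamycin high control, DMSO low control.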
CHOP inhibitor = inhibitors of CHOP promoter induction, primary screen, cell-based, unfolded protein response, luciferase reporter; AID 2732, 2010; CHO-K1 CHOP-promoter luciferase, tunicamycin-induced, 15-18 h; inhibition, % at 10 µM; 220,000 compounds, 3.8% hits;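 active = compounds that reduced the stress-induced luciferase reporter signal by more than about 70% of percent inhibition, limit read from the data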
XBP1 UPR activ = activators of adaptive XBP1 UPR arm, primary screen, cell-based, CHO-XBP1 luciferase reporter, luminescence, uHTS; activation, % at 20 µM; AID 463104, 2010; 330,000 compounds, 0.33% hits; IRE1-XBP1 UPR activation; percent of tunicamycin response, DMSO as zero;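 active = versus positive control, 20 µM dose yields 30% or more activation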
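Material – CHO cell line with stable XBP1 luciferase reporter · Buffer or medium – F12 plus 10% FBS · Compound – single point, 20 µM final compound, 1% DMSO · Schedule – 16-18 h cell attachment at 37 °C, then 6 h compound exposure · Signal – Steady-Glo luminescence read · Benchmarks – high control tunicamycin 10 µg/mL final, low control DMSO vehicle only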
VLA-4 inh = inhibition in human VLA-4 binding assay, primary screen, VLA-4 allosteric modulator project, MLPCN library, flow cytometry, VLA-4 expressing cells. Integrin alpha-4 (Homo sapiens), P13612. ligand binding flow cytometry. inhibition, % (about 7 µM as worked out from the volumes in the protocol). 330,000 compounds, 0.2% hits; in the data active = inhibition above about 50%
Target sequence (P13612 whole entry, looked up): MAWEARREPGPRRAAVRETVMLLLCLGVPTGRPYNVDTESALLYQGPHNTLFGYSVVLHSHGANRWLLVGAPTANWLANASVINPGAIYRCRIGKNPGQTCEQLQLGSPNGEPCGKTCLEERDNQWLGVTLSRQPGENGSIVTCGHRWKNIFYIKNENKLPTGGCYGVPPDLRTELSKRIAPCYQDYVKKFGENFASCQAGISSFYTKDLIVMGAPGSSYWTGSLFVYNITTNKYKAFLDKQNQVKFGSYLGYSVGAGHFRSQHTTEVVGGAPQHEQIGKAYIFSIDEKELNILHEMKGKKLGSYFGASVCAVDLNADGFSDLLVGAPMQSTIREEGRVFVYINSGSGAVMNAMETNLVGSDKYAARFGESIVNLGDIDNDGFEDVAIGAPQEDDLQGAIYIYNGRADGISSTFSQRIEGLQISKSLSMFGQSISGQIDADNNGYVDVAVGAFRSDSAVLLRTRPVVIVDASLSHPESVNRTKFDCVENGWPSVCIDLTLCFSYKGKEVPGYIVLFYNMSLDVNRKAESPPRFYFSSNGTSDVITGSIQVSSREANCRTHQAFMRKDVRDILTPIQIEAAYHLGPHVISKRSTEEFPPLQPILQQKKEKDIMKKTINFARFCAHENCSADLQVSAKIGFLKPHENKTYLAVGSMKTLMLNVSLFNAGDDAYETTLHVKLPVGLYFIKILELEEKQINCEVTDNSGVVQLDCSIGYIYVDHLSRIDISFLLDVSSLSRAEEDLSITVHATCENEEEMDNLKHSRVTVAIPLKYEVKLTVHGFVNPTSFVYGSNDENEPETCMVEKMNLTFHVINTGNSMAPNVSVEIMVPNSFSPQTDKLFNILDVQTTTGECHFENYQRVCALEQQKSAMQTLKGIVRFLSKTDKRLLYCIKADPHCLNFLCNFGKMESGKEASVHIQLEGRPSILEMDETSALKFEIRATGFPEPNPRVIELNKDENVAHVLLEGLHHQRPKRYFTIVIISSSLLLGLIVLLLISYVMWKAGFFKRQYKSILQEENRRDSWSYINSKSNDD
B2AR ag = beta2AR agonists driving receptor internalization, primary screen, cell-based, FAP fluorogen, flow cytometry | response, % (no concentration beside the values) | Am2.2-beta2AR cells | Beta-2 adrenergic receptor (Homo sapiens), P07550 | 340,000 compounds, 0.43% hits;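 active = response above a set limit, near 3 SD of response in nonfluorescent compounds, cut at about 42% in these data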
VLA-4 mod pick = retest of VLA-4 allosteric modulators, confirmation, cell-based, cherry-picked plates, U937, HUTS-21 LIBS antibody; shares compounds with VLA-4 inh; U937 cells, HUTS-21 LIBS mAb binding, flow cytometry; LDV ligand present at threefold Kd; inhibition, % at 6.7 µM; 1,300 compounds, 2% hits; AID 2813, 2010; in the data active = inhibition above about 40%
CHOP inh conf = retest of CHOP induction inhibitors, confirmation, cell-based | shares compounds with CHOP inhibitor | CHO-CHOP promoter luciferase reporter, tunicamycin-induced, luminescence | inhibition, % at 10 µM | 2,100 compounds, 45% hits | AID 504437, 2011;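 active = mean of three repeat readings of reporter signal inhibition above a set limit, cut at about 70% in these data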
UPR XBP1 confirm = IRE1-XBP1 UPR arm activators, confirmation, cell-based, CHO-XBP1 luciferase reporter, luminescence, single concentration; shares compounds with XBP1 UPR activ; activation, % at 20 µM; 1,000 compounds, 63% hits; AID 485299, 2010;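 active = reporter signal at least 30% of the positive control's activation in two or more of four replicate wells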
Beta2AR ag CP1 = beta2AR agonists via receptor internalization, confirmation, cell-based, FAP fluorogen, flow cytometry, single point, cherry pick 1. Am2.2-beta2AR cells, FAP surface receptor; stronger effect = lower value. shares compounds with B2AR ag. 1,100 compounds, 25% hits. percent response (surface receptor), % at 10 µM;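 active = surface receptor percent response at or below 58%, roughly 3 SD from nonfluorescent compounds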
B2AR FAP counter = counter-screen for beta-2AR agonists: fluorescence in Am2.2 cells; shares compounds with B2AR ag; FAP fluorogen flow cytometry, fluorescence counterscreen; stronger effect = lower value; calls only at 10 µM; 1,100 tested, under 10 active; AID 588765;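 active = percent response below a set limit in fluorescence channel 1 and below 50% in channel 8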
Each line names hits and unclear results; the compound was inactive in the other large screens (follow-up assays come after a bar, where shown); ! = not confirmed by another sample.

Cc1oc(-c2cccc(Cl)c2)nc1CN1CCC(C(=O)NC2CC2)CC1	none (no result: CHOP inhibitor)
Cc1ccccc1-c1nc2cc(Cl)ccc2c(=O)o1	XBP1 UPR activ 49 (no result: CHOP inhibitor) | VLA-4 mod pick inactive | UPR XBP1 confirm inactive
CCOc1ccc(S(=O)(=O)Nc2ccccc2C(=O)N(C)C2CCN(C)CC2)cc1	VLA-4 inh 49.7 (no result: CHOP inhibitor) | VLA-4 mod pick inactive
COc1ccc(-c2nc(C)ncc2-c2ccc(Cl)cc2)c(O)c1	VLA-4 inh 68 (no result: CHOP inhibitor) | VLA-4 mod pick inactive
O=C(NC(=S)NCc1ccc(-c2nc3ccccc3s2)cc1)c1ccco1	none | VLA-4 mod pick inactive
c1cncc(-c2nc(NCc3ccc4c(c3)OCO4)c3ccccc3n2)c1	none | Beta2AR ag CP1 inactive | B2AR FAP counter inactive
CN1C(=O)Cc2cc(S(=O)(=O)Nc3ccc(N4CCOCC4)cc3)ccc21	none (no result: CHOP inhibitor) | VLA-4 mod pick inactive
CN(C)CCOc1ccc(-c2c(-c3ccccc3)sc3ccccc23)cc1	XBP1 UPR activ 60, VLA-4 inh 70 (no result: CHOP inhibitor) | VLA-4 mod pick inactive | UPR XBP1 confirm 55
CCOC(=O)/C(=C\c1ccc(OC(F)F)cc1)C1=Nn2c(nnc2-c2ccc(Cl)cc2)SC1	CHOP inhibitor 107, VLA-4 inh 60, B2AR ag 80 (no result: UPR CHOP act, XBP1 UPR activ) | VLA-4 mod pick 51 | CHOP inh conf 120
Cc1ccc(S(=O)(=O)N2CCC(=O)N(CCOCc3cccc(C)c3)CC2)cc1	none
COc1ccccc1CNS(=O)(=O)c1ccc(-n2cnnn2)c(C)c1	none (no result: CHOP inhibitor)
CCOC(=O)c1cc(-c2ccccc2)sc1NC(=O)CC	none
COc1cccc(C2CC(=O)Nc3cc(OC)c(OC)c(OC)c32)c1OC (stereo unspecified)	none | VLA-4 mod pick inactive
Cc1ccc(NC(=O)c2cc(N3C(=O)C=CC3=O)ccc2N2CCOCC2)cc1Cl	CHOP inhibitor 100, VLA-4 inh 83, B2AR ag 76 (no result: UPR CHOP act, XBP1 UPR activ) | VLA-4 mod pick 52 | CHOP inh conf inactive
CCNc1nc(NCC)nc(-n2nc(C)cc2C)n1	none | VLA-4 mod pick inactive | Beta2AR ag CP1 inactive | B2AR FAP counter inactive
O=C1C2C3C=CC(CO)(O3)C2C(=O)N1c1ccccc1-c1ccccc1 (stereo unspecified)	VLA-4 inh 50, B2AR ag 55 (no result: CHOP inhibitor) | VLA-4 mod pick inactive | CHOP inh conf inactive
O=C(CNC(=O)c1ccccn1)N=Nc1c(O)[nH]c2ccccc12	none (no result: CHOP inhibitor)
CC1CCCN(C(=O)c2ccc3c(c2)OCCO3)C1 (stereo unspecified)	VLA-4 inh 50.3 (no result: CHOP inhibitor) | VLA-4 mod pick inactive
Cc1ccc(C(=C2C3C=CC2C2C(=O)NC(=O)C32)c2ccc(C)cc2)cc1 (stereo unspecified)	CHOP inhibitor 108, VLA-4 inh 56 | VLA-4 mod pick inactive | CHOP inh conf inactive
CCCCn1c(SCC(=O)Nc2ccc3c(c2)CCC3)nc2ccccc2c1=O	none | VLA-4 mod pick inactive
COc1ccc(Br)cc1S(=O)(=O)n1c([N+](=O)[O-])cnc1C	none (no result: CHOP inhibitor) | VLA-4 mod pick inactive
Cc1cc(OC(=O)c2ccccc2Br)c([N+](=O)[O-])c(=O)[nH]1	none (no result: CHOP inhibitor)
COc1ccc(N2CCN(C(=O)COC(=O)CNC(=O)c3ccccc3)CC2)cc1	none (no result: CHOP inhibitor)
C/C=C/C(O)c1ccc2ccccc2c1 (stereo unspecified)	none (no result: CHOP inhibitor, B2AR ag)
O=C(Nc1cccc(F)c1)C1CC(=O)N(c2ccc(Br)cc2)C1 (stereo unspecified)	none
CC(=O)c1c(C)[nH]c(C(=O)OCC(=O)Nc2cc(Cl)ccc2[N+](=O)[O-])c1C	none
O=C(Nc1ccc2oc(-c3ccccc3F)nc2c1)c1ccc2c(c1)OCCO2	none | Beta2AR ag CP1 inactive | B2AR FAP counter inactive
CCCc1ccc(OCc2nc(-c3ccc(NC(=O)c4cccs4)cc3)no2)cc1	none | Beta2AR ag CP1 inactive | B2AR FAP counter inactive
c1cncc(CNc2nc(-c3cccnc3)nc3ccccc23)c1	none (no result: CHOP inhibitor) | Beta2AR ag CP1 inactive | B2AR FAP counter inactive
Cc1ccc(C)c(NC(=O)c2cc(S(=O)(=O)N3CCCCC3)ccc2N2CCOCC2)c1	VLA-4 inh 50.9 (no result: CHOP inhibitor) | VLA-4 mod pick inactive
CC(C)[C@H](N)c1cn([C@@H](CC(N)=O)C(=O)N2CCNCC2)nn1	none (no result: CHOP inhibitor)
Cc1cc(C)n(-c2nc(NC(C)C)nc(NC(C)C)n2)n1	VLA-4 inh 57 | VLA-4 mod pick inactive | Beta2AR ag CP1 inactive | B2AR FAP counter inactive
C[C@H](NCCc1ccc(O)cc1)[C@H](O)c1ccc(O)cc1	VLA-4 inh 52 (no result: CHOP inhibitor) | VLA-4 mod pick inactive | Beta2AR ag CP1 inactive | B2AR FAP counter inactive
COc1ccc2c(C)cc(SCC(=O)Nc3c(C)n(C)n(-c4ccccc4)c3=O)nc2c1	VLA-4 inh 94 | VLA-4 mod pick inactive
Cc1cc(S(=O)(=O)N2CCOCC2)ccc1OCC(=O)Nc1cccc(F)c1	none (no result: CHOP inhibitor) | Beta2AR ag CP1 inactive | B2AR FAP counter inactive
O=C(CSc1nnnn1-c1ccccc1)NCCCN1CCCC1=O	none (no result: CHOP inhibitor)
C=CC[n+]1c(-c2ccc(C)cc2)csc1Nc1c(C)n(C)n(-c2ccccc2)c1=O	none
CCOP(=O)(OCC)c1nc(-c2cccc3ccccc23)oc1NCc1ccc(OC)cc1	none
c1ccc(CNc2nc(-c3cccnc3)nc3ccccc23)cc1	none (no result: CHOP inhibitor) | Beta2AR ag CP1 inactive | B2AR FAP counter inactive
COCCn1c(Cc2ccccc2)nnc1SCc1ccc([N+](=O)[O-])cc1	none | VLA-4 mod pick inactive
O=C(O)c1ccc(/C=C/c2nc3ccccc3c(=O)[nH]2)cc1	none (no result: CHOP inhibitor)
CSc1ccc2c(c1)C(N1CCN(C)CC1)Cc1ccccc1S2 (stereo unspecified)	VLA-4 inh 55!, B2AR ag 61! | VLA-4 mod pick inactive | Beta2AR ag CP1 inactive | B2AR FAP counter inactive
COCCNC(=O)/C(C#N)=C/c1cccc(/C=C(\C#N)C(=O)NCCOC)c1	VLA-4 inh 50.4 (no result: UPR CHOP act, XBP1 UPR activ) | VLA-4 mod pick inactive
Cc1ccccc1OCc1nc(-c2ccc(NC(=O)c3cccs3)cc2)no1	none | Beta2AR ag CP1 inactive | B2AR FAP counter inactive
